Data reported in ChEMBL document CHEMBL4622842, “Optimization and biological evaluation of imidazopyridine derivatives as a novel scaffold for γ-secretase modulators with oral efficacy against cognitive deficits in Alzheimer's disease model mice” (Bioorg Med Chem, 2020).
Active and inactive are the calls of the source. The calls are words filed in the database; no cut-off is given here.

Assays:
[1] = target: Gamma-secretase; experiment: Inhibition of gamma-secretase in human SK-N-BE cells assessed as decrease in amyloid beta 42 production treated for 6 hrs by ELISA; format: cell-based
Summary of the method: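 SK-N-BE(2) human neuroblastoma cells grown in RPMI1640 with 10% FBS and penicillin/streptomycin, plated in 96-well plates overnight, then exposed to a range of drug concentrations in 0.5% DMSO for 6 h. Medium Aβ1-42 was measured by sandwich ELISA (44A3 capture, biotin-82E1 detection, streptavidin-HRP, TMB). Total Aβ was measured by ELISA kit. Mean of two wells.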

[2] = Ratio of drug concentration in plasma of Sprague-Dawley rat at 30 mg/kg, po to IC50 of gamma-secretase in human SK-N-BE cells; format: ADME, organism-based; details: in vivo
[3] = Drug concentration in brain of Sprague-Dawley rat at 30 mg/kg, po measured after 3 hrs by LC/MS-MS analysis; format: ADME, organism-based; details: in vivo
Summary of the method: (§1)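 Nonfasted 6-week-old male SD rats (n = 2 or 3) received a single oral dose of 10 or 30 mg/kg as a suspension in 0.5% (w/v) methylcellulose. Plasma and brain were sampled 3 h post-dose, proteins were precipitated with acetonitrile, and drug was quantified by LC-MS/MS. Values are the mean of two or three rats. The brain/plasma ratio was taken from these concentrations.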

[4] = Intrinsic clearance in rat liver microsomes at 0.2 uM incubated upto 45 mins by LC/MS-MS analysis; format: ADME, Microsome; details: for CLint scaled at 0.2 µM: liver microsomes
Summary of the method: (§2)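 Test compound at 0.2 μM incubated at 37 °C with pooled rat or mouse liver microsomes (0.2 mg protein/mL), 1 mM NADPH and 0.1 mM EDTA in 100 mM Na+-K+ phosphate, pH 7.4. Samples taken at 0, 15, 30 and 45 min; compound/internal-standard peak areas measured by LC-MS/MS to calculate CLint (mL/min/kg). Mean of duplicate experiments.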

[5] = system: Rattus norvegicus; experiment: Reduction in amyloid beta 42 production in Sprague-Dawley rat plasma at 30 mg/kg, po measured after 3 to 4 hrs by ELISA relative to control; format: functional
Summary of the method: (§3)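 Nonfasted 6-week-old male SD rats (n = 4 or 5) given a single oral dose of 10 or 30 mg/kg in 0.5% (w/v) methylcellulose. Blood and brain were taken under isoflurane 3 h post-dose (4 h for some entries). Hippocampus was sonicated in 10 volumes of TBS pH 7.4 with protease inhibitors and spun at 100,000g, 4 °C, 1 h. Aβx-42 in supernatant and plasma measured by ELISA; Student's t-test vs vehicle.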

[6] = Ratio of drug concentration in brain to blood of Sprague-Dawley rat at 30 mg/kg, po measured after 3 hrs by LC/MS-MS analysis; format: ADME, organism-based; details: brain and blood; summary of the method: as §1
[7] = Ratio of drug concentration in brain of Sprague-Dawley rat at 30 mg/kg, po to IC50 of gamma-secretase in human SK-N-BE cells; format: ADME, organism-based; details: in vivo
[8] = Drug concentration in plasma of Sprague-Dawley rat at 30 mg/kg, po measured after 3 hrs by LC/MS-MS analysis; format: ADME, organism-based; summary of the method: as §1
[9] = system: Rattus norvegicus; experiment: Reduction in amyloid beta 42 production in Sprague-Dawley rat brain at 30 mg/kg, po measured after 3 to 4 hrs by ELISA relative to control; format: functional; summary of the method: as §3
[10] = target: T1, CYP3A4 (Homo sapiens, UniProt P08684); experiment: Inhibition of CYP3A4 in human liver microsome assessed as enzyme residual activity pre-incubated for 0 min followed by midazolam addition incubated for 20 mins by LC-MS/MS analysis relative to control; format: ADME; details: liver microsomes, probe midazolam, read-out: INH
T1 sequence (P08684 whole entry): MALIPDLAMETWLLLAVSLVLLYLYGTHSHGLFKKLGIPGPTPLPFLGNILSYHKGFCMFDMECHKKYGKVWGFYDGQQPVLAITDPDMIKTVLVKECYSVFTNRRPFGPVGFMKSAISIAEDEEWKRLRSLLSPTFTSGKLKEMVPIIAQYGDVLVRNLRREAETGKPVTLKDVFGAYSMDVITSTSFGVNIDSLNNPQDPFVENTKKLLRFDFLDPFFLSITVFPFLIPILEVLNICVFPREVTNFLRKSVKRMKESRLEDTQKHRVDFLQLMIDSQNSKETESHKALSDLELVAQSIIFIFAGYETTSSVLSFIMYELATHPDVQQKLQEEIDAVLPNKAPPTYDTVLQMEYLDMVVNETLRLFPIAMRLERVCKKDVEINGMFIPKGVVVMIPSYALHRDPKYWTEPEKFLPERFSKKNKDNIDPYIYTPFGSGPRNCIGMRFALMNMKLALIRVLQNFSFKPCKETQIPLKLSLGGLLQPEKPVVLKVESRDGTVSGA
Summary of the method: (§4)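 Human liver microsomes at 0.1 mg protein/mL with 1 mM NADPH, 0.1 mM EDTA, 100 mM Na+-K+ phosphate pH 7.4 and 5 μM test compound, preincubated 0 or 30 min at 37 °C. Started with 1.5 μM midazolam, run 20 min, stopped with 80% acetonitrile containing internal standard. Peak-area ratios with compound vs without gave residual activity; mean of duplicates.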

[11] = target: Cytochrome P450 2C9 (Homo sapiens, UniProt P11712); experiment: Inhibition of human recombinant CYP2C9 assessed as reduction in metabolite formation using MFC as substrate incubated for 30 mins by fluorescence assay; format: ADME
Cytochrome P450 2C9, sequence (P11712 whole entry): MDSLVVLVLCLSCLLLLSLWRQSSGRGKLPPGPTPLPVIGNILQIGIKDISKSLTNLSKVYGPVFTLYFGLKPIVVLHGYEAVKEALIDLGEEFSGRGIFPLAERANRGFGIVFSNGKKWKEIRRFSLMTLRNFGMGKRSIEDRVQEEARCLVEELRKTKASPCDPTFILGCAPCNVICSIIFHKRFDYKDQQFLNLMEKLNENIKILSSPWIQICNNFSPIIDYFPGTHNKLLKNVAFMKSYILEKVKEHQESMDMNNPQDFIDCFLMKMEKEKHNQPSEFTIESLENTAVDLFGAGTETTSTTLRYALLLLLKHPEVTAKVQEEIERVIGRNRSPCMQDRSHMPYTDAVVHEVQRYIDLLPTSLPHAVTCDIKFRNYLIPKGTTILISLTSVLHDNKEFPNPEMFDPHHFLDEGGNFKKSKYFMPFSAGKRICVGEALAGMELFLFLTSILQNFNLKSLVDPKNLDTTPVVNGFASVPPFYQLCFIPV
Summary of the method: (§5)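 Recombinant human CYP with co-factors, fluorogenic substrate, potassium phosphate buffer pH 7.4 and test compound at 0.31–20 μM, incubated at 37 °C. Substrates and incubation times: CYP1A2, 5 μM CEC, 20 min; CYP2C9, 75 μM MFC, 30 min; CYP2C19, 25 μM CEC, 20 min; CYP2D6, AMMC, 20 min. Stopped with Tris base/acetonitrile; metabolite read by fluorescence. IC50 is the mean of duplicates.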

[12] = Drug concentration in brain of Sprague-Dawley rat at 10 mg/kg, po measured after 3 hrs by LC/MS-MS analysis; format: ADME, organism-based; details: in vivo; summary of the method: as §1
[13] = target: T2, Cytochrome P450 1A2 (Homo sapiens, UniProt P05177); experiment: Inhibition of human recombinant CYP1A2 assessed as reduction in metabolite formation using CEC as substrate incubated for 20 mins by fluorescence assay; format: ADME; summary of the method: as §5
T2 sequence (P05177 whole entry): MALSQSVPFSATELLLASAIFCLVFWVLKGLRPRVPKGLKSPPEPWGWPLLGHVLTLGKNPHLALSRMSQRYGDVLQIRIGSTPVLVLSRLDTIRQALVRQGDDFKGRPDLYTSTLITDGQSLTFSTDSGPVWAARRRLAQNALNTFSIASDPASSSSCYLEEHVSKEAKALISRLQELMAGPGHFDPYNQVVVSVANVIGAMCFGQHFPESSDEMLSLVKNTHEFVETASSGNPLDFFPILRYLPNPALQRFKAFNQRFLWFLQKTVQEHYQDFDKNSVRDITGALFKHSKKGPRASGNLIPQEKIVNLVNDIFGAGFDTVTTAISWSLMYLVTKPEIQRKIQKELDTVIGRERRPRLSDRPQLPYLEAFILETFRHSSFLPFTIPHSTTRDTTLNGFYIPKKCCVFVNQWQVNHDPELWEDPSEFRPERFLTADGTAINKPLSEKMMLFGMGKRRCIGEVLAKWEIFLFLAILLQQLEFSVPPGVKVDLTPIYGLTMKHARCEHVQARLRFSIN

[14] = Ratio of drug concentration in brain to blood of Sprague-Dawley rat at 10 mg/kg, po measured after 3 hrs by LC/MS-MS analysis; format: ADME, organism-based; details: brain and blood; summary of the method: as §1
[15] = Ratio of drug concentration in plasma of Sprague-Dawley rat at 10 mg/kg, po to IC50 of gamma-secretase in human SK-N-BE cells; format: ADME, organism-based; details: in vivo
[16] = system: Rattus norvegicus; experiment: Reduction in amyloid beta 42 production in Sprague-Dawley rat brain at 10 mg/kg, po measured after 3 to 4 hrs by ELISA relative to control; format: functional; summary of the method: as §3
[17] = system: Rattus norvegicus; experiment: Reduction in amyloid beta 42 production in Sprague-Dawley rat plasma at 10 mg/kg, po measured after 3 to 4 hrs by ELISA relative to control; format: functional; summary of the method: as §3
[18] = target: T1, CYP3A4; experiment: Inhibition of CYP3A4 in human liver microsome assessed as enzyme residual activity pre-incubated for 30 min followed by midazolam addition incubated for 20 mins by LC-MS/MS analysis relative to control; format: ADME; details: liver microsomes, probe midazolam, read-out: INH; summary of the method: as §4
[19] = Drug concentration in plasma of Sprague-Dawley rat at 10 mg/kg, po measured after 3 hrs by LC/MS-MS analysis; format: ADME, organism-based; summary of the method: as §1
[20] = target: Cytochrome P450 2C19 (Homo sapiens, UniProt P33261); experiment: Inhibition of human recombinant CYP2C19 assessed as reduction in metabolite formation using CEC as substrate incubated for 20 mins by fluorescence assay; format: ADME; summary of the method: as §5
Cytochrome P450 2C19, sequence (P33261 whole entry): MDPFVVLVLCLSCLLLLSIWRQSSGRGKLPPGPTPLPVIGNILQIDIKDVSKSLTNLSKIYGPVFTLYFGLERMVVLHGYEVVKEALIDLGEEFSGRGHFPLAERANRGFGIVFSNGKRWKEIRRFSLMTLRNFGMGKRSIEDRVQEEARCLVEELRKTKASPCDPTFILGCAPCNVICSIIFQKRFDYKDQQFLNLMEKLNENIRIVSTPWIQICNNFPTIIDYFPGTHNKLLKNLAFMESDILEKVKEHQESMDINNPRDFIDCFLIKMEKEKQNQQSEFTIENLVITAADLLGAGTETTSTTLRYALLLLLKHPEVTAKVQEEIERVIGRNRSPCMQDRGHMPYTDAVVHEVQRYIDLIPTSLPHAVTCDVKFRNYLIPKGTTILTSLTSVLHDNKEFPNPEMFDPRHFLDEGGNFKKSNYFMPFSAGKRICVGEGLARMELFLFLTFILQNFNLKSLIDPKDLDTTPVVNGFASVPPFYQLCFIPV

[21] = system: Mus musculus; experiment: Antialzheimer activity in transgenic Tg2576 mouse assessed as improvement of spatial memory impairment at 2 and 6 mg/kg, po administered daily for 8 weeks measured after 3 hrs on day 8 by Y-maze test; format: functional, organism-based; details: in the assay text read “8 days” for “8 weeks”
Summary of the method: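 Female Tg2576 mice, 6 months old, nonfasted (n = 5 or 6), dosed orally once daily for 8 days at 0.6, 2.0, 6.0 or 20 mg/kg as a suspension in 0.5% methyl cellulose. Three hours after the day-8 dose, each mouse started at the end of one arm of a three-arm Y-maze and explored freely for 8 min. Spontaneous alternation was scored; animals with <10 total arm entries were excluded. Student's t-test vs vehicle.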

[22] = Ratio of drug concentration in brain of Sprague-Dawley rat at 10 mg/kg, po to IC50 of gamma-secretase in human SK-N-BE cells; format: ADME, organism-based; details: in vivo
[23] = target: Cytochrome P450 2D6 (Homo sapiens, UniProt P10635); experiment: Inhibition of human recombinant CYP2D6 assessed as reduction in metabolite formation using AMMC as substrate incubated for 20 mins by fluorescence assay; format: ADME; summary of the method: as §5
Cytochrome P450 2D6, sequence (P10635 whole entry): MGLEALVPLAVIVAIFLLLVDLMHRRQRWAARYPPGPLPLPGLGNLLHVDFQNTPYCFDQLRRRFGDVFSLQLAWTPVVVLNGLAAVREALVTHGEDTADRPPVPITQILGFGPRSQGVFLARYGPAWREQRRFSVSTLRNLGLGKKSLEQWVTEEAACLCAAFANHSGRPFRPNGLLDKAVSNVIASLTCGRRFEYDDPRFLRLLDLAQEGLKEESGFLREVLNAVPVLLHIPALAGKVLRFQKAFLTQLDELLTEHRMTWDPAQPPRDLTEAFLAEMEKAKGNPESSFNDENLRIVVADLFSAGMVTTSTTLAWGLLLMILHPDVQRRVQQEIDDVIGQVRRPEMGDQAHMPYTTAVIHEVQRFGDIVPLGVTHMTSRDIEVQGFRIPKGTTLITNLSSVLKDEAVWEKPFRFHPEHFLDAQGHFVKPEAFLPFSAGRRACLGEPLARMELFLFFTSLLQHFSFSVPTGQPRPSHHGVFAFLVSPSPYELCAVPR

[24] = Intrinsic clearance in mouse liver microsomes at 0.2 uM incubated upto 45 mins by LC/MS-MS analysis; format: ADME, Microsome; summary of the method: as §2

Structure (SMILES) | IC50 [1] [nM] | CLint scaled at 0.2 µM [4] [mL/min/kg] | inhibition in vivo at 30 mg/kg [5] [%] | inhibition in vivo at 30 mg/kg [9] [%] | further results
CCn1c(=O)c2ccc(-c3c(C)nc4c(OCc5ccc(-c6ccc(F)cc6)cc5)cccn34)cc2n1C | > 2000 |  |  |  | 
CNC(=O)c1ccc(-c2c(C)nc3c(OCc4ccc(-c5ccc(F)cc5)cc4)cccn23)cn1.Cl | 37 | 147 | 68 | 40 | Ratio [2]: 446; Ct [3]: 7.1 nmol/g; Kp at 3 h [6]: 0.44; Ratio [7]: 193; concentration at 3 h [8]: 17 µM
CNC(=O)c1ccc(-c2c(C)nc3c(OCc4ccc(-c5ccc(F)cc5)cc4F)cccn23)cn1.Cl | 29 | 115 | 77 | 42 | activity at 20 min [10]: 109%; IC50 [11]: > 10000 nM; Ct [12]: 1.5 nmol/g; IC50 [13]: > 10000 nM; Kp at 3 h [14]: 0.27; Ratio [15]: 196; Ratio [2]: 561; inhibition in vivo at 10 mg/kg [16]: 23%; inhibition in vivo at 10 mg/kg [17]: 63%; Ct [3]: 3.5 nmol/g; activity at 20 min [18]: 104%; concentration at 3 h [19]: 5.7 µM; IC50 [20]: > 10000 nM; Activity [21]: Active; Ratio [22]: 51; Kp at 3 h [6]: 0.23; Ratio [7]: 121; concentration at 3 h [8]: 16 µM; IC50 [23]: > 10000 nM
CCNC(=O)c1ccc(-c2c(C)nc3c(OCc4ccc(-c5ccc(C(F)(F)F)cc5)cc4)cccn23)cn1.Cl | 210 |  | 40 | 4 | CLH ([4]; microsomes, 0.75 h, 0.2 µM): Stable
CCNC(=O)c1ccc(-c2c(C)nc3c(OCc4ccc(-c5ccccc5)cc4)cccn23)cn1.Cl |  | 835 | 28 | 13 | Ratio [2]: 75; Ct [3]: 2.1 nmol/g; CLint scaled at 0.2 µM [24]: 227 mL/min/kg; Kp at 3 h [6]: 0.3; Ratio [7]: 23; concentration at 3 h [8]: 6.8 µM
Cc1nc2c(OCc3ccc(-c4ccc(F)cc4)cc3)cccn2c1-c1ccc2c(=O)n(C)oc2c1.Cl | 69 | 167 | 81 | 29 | Ratio [2]: 304; Ct [3]: 5.6 nmol/g; Kp at 3 h [6]: 0.27; Ratio [7]: 81; concentration at 3 h [8]: 21 µM
CCn1[nH]c2cc(-c3c(C)nc4c(OCc5ccc(-c6ccc(F)cc6)cc5)cccn34)ccc2c1=O | 390 |  |  |  | 
CCN1Cc2cc(-c3c(C)nc4c(OCc5ccc(-c6ccc(F)cc6)cc5)cccn34)ccc2C1=O | 92 | 345 | 59 | 10 | 
CCNC(=O)c1ccc(-c2c(C)nc3c(OCc4ccc(-c5ccccc5C(F)(F)F)cc4)cccn23)cn1 | 180 | 790 |  |  | 
CCNC(=O)c1ccc(-c2c(C)nc3c(OCc4ccc(-c5ccc(F)cc5)cc4)cccn23)cn1 | 75 | 221 | 43 | 22 | 
CCn1sc2cc(-c3c(C)nc4c(OCc5ccc(-c6ccc(F)cc6)cc5)cccn34)ccc2c1=O | > 2000 |  |  |  | 
CCNC(=O)c1ccc(-c2c(C)nc3c(OCc4ccc(-c5cccc(F)c5)cc4)cccn23)cn1 | 99 | 307 | 42 | 22 | 
CCNC(=O)c1ccc(-c2c(C)nc3c(OCc4ccc(-c5cccc(C(F)(F)F)c5)cc4)cccn23)cn1 | 61 | 38 | 62 | 15 | 
CCn1oc2cc(-c3c(C)nc4c(OCc5ccc(-c6ccc(F)cc6)cc5)cccn34)ccc2c1=O | 90 | 214 | 63 | 20 | 
CCNC(=O)c1ccc(-c2c(C)nc3c(OCc4ccc(-c5ccccc5F)cc4)cccn23)cn1 | 220 | > 1000 |  |  | 
